Results as given in ChEMBL document CHEMBL1133466, “Synthesis and antimalarial activity of sixteen dispiro-1,2,4, 5-tetraoxanes: alkyl-substituted 7,8,15,16-tetraoxadispiro[5.2.5. 2]hexadecanes” (J Med Chem, 2000).

Assays:
[1] = system: Plasmodium falciparum; assay: Antimalarial activity against chloroquine-sensitive Plasmodium falciparum D6; assay type: functional, organism-based
[2] = system: Plasmodium falciparum; assay: Antimalarial activity against chloroquine-resistant Plasmodium falciparum W2; assay type: functional, organism-based
[3] = Evaluated for the neurotoxicity against NB2a Neuroblastoma cells.; assay type: functional, cell-based, Mus musculus
In short: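 Neurite outgrowth assay in NB2a neuroblastoma cells grown in high-glucose DMEM with 5% horse serum and 5% fetal calf serum, 37 °C, 5% CO2. Cells plated at 15 000 cells/mL. After 24 h, switched to serum-free medium with 0.5 mM dibutyryl cAMP plus drug at 10 and 0.1 µM for a further 24 h. Cells fixed in formaldehyde and stained with Coomassie. Average neurite length per cell measured by image analysis over 10 fields of about 20 cells; IC50 reported.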

[4] = system: Mus musculus; assay: Evaluated for the percentage of subcutaneously to Plasmodium berghei infected mice on days 3, 4, and 5 post infection.; assay type: functional
In short: (§1)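 Modified Thompson test. Five-week-old CD-1 mice infected ip on day 0 with drug-sensitive P. berghei KBG 173 trophozoites from a donor mouse at 60% parasitemia. Groups of five or seven mice dosed sc b.i.d. on days 3, 4 and 5 at 64 mg/kg/day. Parasitemia read on Giemsa-stained blood films on day 6, then weekly to day 60. Survival followed; mice alive and blood-film negative at day 60 counted as cured.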

[5] = system: Mus musculus; assay: Evaluated for the survival of the mice when 128 mg/kg/day was administered orally to Plasmodium berghei infected mice on days 3, 4, and 5 post infection;1/9 1/26 3/C(C=survival beyond 60 days); assay type: functional, organism-based
In short: as §1, with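 “po” for “sc”, “128” for “64”, “Giemsa” for “Parasitemia read on Giemsa-stained”, “films taken” for “films”, “Day of death recorded;” for “Survival followed;”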

[6] = system: Mus musculus; assay: Evaluated for the survival of the mice when 64 mg/kg/day was administered subcutaneously to Plasmodium berghei infected mice on days 3, 4, and 5 post infection;1/8, 1/9, 1/10, 1/12, 1/15; assay type: functional, organism-based; in short: as §1
[7] = system: Mus musculus; assay: Evaluated for the survival of the mice when 128 mg/kg/day was administered orally to Plasmodium berghei infected mice on days 3, 4, and 5 post infection; 1/15; 1/17; 1/18; 2/C(C=Survival beyond 60 days); assay type: functional, organism-based
In short: as §1, with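 “po” for “sc”, “128” for “64”, “Giemsa” for “Parasitemia read on Giemsa-stained”, “films taken” for “films”, “Day of death recorded;” for “Survival followed;”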

[8] = system: Mus musculus; assay: Evaluated for the survival of the mice when 64 mg/kg/day was administered subcutaneously to Plasmodium berghei infected mice on days 3, 4, and 5 post infection;1/9, 2/10, 1/18, 1/19; assay type: functional, organism-based; in short: as §1
[9] = system: Mus musculus; assay: Evaluated for the survival of the mice when 128 mg/kg/day was administered orally to Plasmodium berghei infected mice on days 3, 4, and 5 post infection; 5/C(C=survival beyond 60 days); assay type: functional, organism-based
In short: as §1, with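 “po” for “sc”, “128” for “64”, “Giemsa” for “Parasitemia read on Giemsa-stained”, “films taken” for “films”, “Day of death recorded;” for “Survival followed;”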

[10] = system: Mus musculus; assay: Evaluated for the survival of the mice when 64 mg/kg/day was administered subcutaneously to Plasmodium berghei infected mice on days 3, 4, and 5 post infection; 7/C(C=survival beyond 60 days); assay type: functional, organism-based; in short: as §1
[11] = system: Mus musculus; assay: Evaluated for the survival of the mice when 64 mg/kg/day was administered subcutaneously to Plasmodium berghei infected mice on days 3, 4, and 5 post infection;1/8, 2/9, 1/10, 1/13; assay type: functional, organism-based; in short: as §1
[12] = system: Mus musculus; assay: Evaluated for the survival of the mice when 128 mg/kg/day was administered orally to Plasmodium berghei infected mice on days 3, 4, and 5 post infection.1/8, 2/16, 1/32, 3/C(C=survival beyond 60 days); assay type: functional, organism-based
In short: as §1, with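 “po” for “sc”, “128” for “64”, “Giemsa” for “Parasitemia read on Giemsa-stained”, “films taken” for “films”, “Day of death recorded;” for “Survival followed;”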

Compound | IC50 [1] | IC50 [2] | IC50 [3] | Parasitemia [4] | also measured
CC1CC(C)(C)CCC12OOC1(CCC(C)(C)CC1C)OO2 (stereo unspecified) | > 1000 nM | > 1000 nM | 1.4 nM | – | –
CC[C@@H]1CCCCC12OOC1(CCCC[C@@H]1CC)OO2 (stereo partly specified) | 23 nM | 19 nM | 9.3 nM | 28% | –
C[C@@H]1CC[C@H]2[C@@H](C)C(=O)O[C@@H]3O[C@@]4(C)CC[C@@H]1[C@]32OO4 [ARTEMISININ] | 8.4 nM | 7.3 nM | – | – | –
CC(C)(C)C1CCC2(CC1)OOC1(CCC(C(C)(C)C)CC1)OO2 (stereo unspecified) | 200 nM | 100 nM | 2.8 nM | – | –
CC1CCC2(CC1)OOC1(CCC(C)CC1)OO2 (stereo unspecified) | 23 nM | 21 nM | 1.1 nM | 22% | –
CC1CCC2(OOC3(CCC(C)CC3C)OO2)C(C)C1 (stereo unspecified) | 110 nM | 49 nM | > 1 nM | – | –
CC1CCCC2(C1)OOC1(CCCC(C)C1)OO2 (stereo unspecified) | 76 nM | 51 nM | 16 nM | – | –
CC1CC(C)CC2(C1)OOC1(CC(C)CC(C)C1)OO2 (stereo unspecified) | 30 nM | 15 nM | 6.7 nM | 82% | –
CC1CCCC2(OOC3(CCCC(C)C3C)OO2)C1C (stereo unspecified) | 50 nM | 43 nM | – | 3% | –
CC1(C)CCC2(CC1)OOC1(CCC(C)(C)CC1)OO2 | > 1000 nM | > 1000 nM | 2 nM | – | –
CC1(C)CC(C)(C)CC2(C1)OOC1(CC(C)(C)CC(C)(C)C1)OO2 | > 1000 nM | > 1000 nM | 3.6 nM | – | –
CC1CCC(C)C2(C1)OOC1(CC(C)CCC1C)OO2 (stereo unspecified) | 15 nM | 19 nM | 17 nM | 13% | No. of mice dead/day died [5]: survival beyond 60 days; No. of mice dead/day died [6]: survival beyond 60 days
CC1CCC2(CC1C)OOC1(CCC(C)C(C)C1)OO2 (stereo unspecified) | 12 nM | 10 nM | 4.4 nM | 14% | No. of mice dead/day died [7]: Survival beyond 60 days; No. of mice dead/day died [8]: Survival beyond 60 days
CC(C)(C)[C@H]1CCCCC12OOC1(CCCC[C@H]1C(C)(C)C)OO2 (stereo partly specified) | > 300 nM | 160 nM | 3.4 nM | – | –
CO[C@H]1O[C@@H]2O[C@@]3(C)CC[C@H]4[C@H](C)CC[C@@H]([C@H]1C)[C@@]24OO3 [ARTEMETHER] | – | – | 351 nM | – | –
CCC[C@@H]1CCCCC12OOC1(CCCC[C@@H]1CCC)OO2 (stereo partly specified) | 84 nM | 39 nM | – | – | –
CCO[C@H]1O[C@@H]2O[C@@]3(C)CC[C@H]4[C@H](C)CC[C@@H]([C@H]1C)[C@@]24OO3 [ARTEMOTIL] | 2.7 nM | 1.4 nM | – | 0% | No. of mice dead/day died [9]: survival beyond 60 days; No. of mice dead/day died [10]: survival beyond 60 days
CC1CCC(C(C)C)C2(C1)OOC1(CC(C)CCC1C(C)C)OO2 (stereo unspecified) | 47 nM | 37 nM | 37 nM | 7% | No. of mice dead/day died [11]: survival beyond 60 days; No. of mice dead/day died [12]: survival beyond 60 days
C[C@@H]1CCCCC12OOC1(CCCC[C@@H]1C)OO2 (stereo partly specified) [WR-148999] | 55 nM | 32 nM | 8.4 nM | 11% | –
CC(C)C1CCC(C)C2(C1)OOC1(CC(C(C)C)CCC1C)OO2 (stereo unspecified) | 140 nM | 94 nM | 40 nM | – | –
